{"data": "Assay results of several laboratories", "note": "Compare with care: the assays were run in different laboratories."}
{"Structure (SMILES)": "Nc1ccn(C[C@@H](CO)OCP(=O)(O)O)c(=O)n1", "organism": "Human alphaherpesvirus 1", "test": "cytopathic effect", "test system": "HEL", "measurement": "EC50", "result": "2000 nM"}
{"Structure (SMILES)": "CC[C@H](C)C[C@H](C)CCCCCCCCC(=O)N[C@H]1C[C@@H](O)[C@@H](NCCN)NC(=O)[C@@H]2[C@@H](O)CCN2C(=O)[C@H]([C@H](O)CCN)NC(=O)[C@H]([C@H](O)[C@@H](O)c2ccc(O)cc2)NC(=O)[C@@H]2C[C@@H](O)CN2C(=O)[C@H]([C@@H](C)O)NC1=O", "organism": "Lodderomyces parapsilosis", "test": "microbial growth, broth dilution", "test system": "ATCC22019", "measurement": "MIC", "result": "0.5 µg/mL"}
{"Structure (SMILES)": "CCCCCOc1ccc(-c2cc(-c3ccc(C(=O)N[C@H]4C[C@@H](O)[C@@H](O)NC(=O)[C@@H]5[C@@H](O)[C@@H](C)CN5C(=O)[C@H]([C@H](O)CC(N)=O)NC(=O)[C@H]([C@H](O)[C@@H](O)c5ccc(O)c(OS(=O)(=O)O)c5)NC(=O)[C@@H]5C[C@@H](O)CN5C(=O)[C@H]([C@@H](C)O)NC4=O)cc3)no2)cc1", "organism": "Lodderomyces parapsilosis", "test": "microbial growth", "measurement": "MIC90", "result": "4 µg/mL"}
{"Structure (SMILES)": "Cc1ncc([N+](=O)[O-])n1CCO", "organism": "Bacteroides fragilis", "test": "microbial growth", "measurement": "MIC50", "result": "0.5 µg/mL"}
{"Structure (SMILES)": "O=C(NCc1ccc2c(c1)OCO2)c1ccc(Br)cc1F", "organism": "Aspergillus brasiliensis", "test": "microbial growth", "test system": "ATCC16404", "setting": "72 h", "measurement": "MIC", "result": "> 200 µM"}
{"Structure (SMILES)": "CCOC(=O)c1ccccc1S(=O)(=O)NC(=O)Nc1nc(Cl)cc(OC)n1", "organism": "Lodderomyces parapsilosis", "test": "microbial growth, broth dilution", "setting": "24 h", "measurement": "MIC50", "result": "1.1 µM"}
{"Structure (SMILES)": "Cn1cnc2nc(NCc3ccc(Cl)c(Cl)c3)[nH]c(=O)c21", "organism": "Bacteroides fragilis", "test": "microbial growth, agar dilution", "setting": "48 h", "measurement": "MIC", "result": "> 32 µg/mL"}
{"Structure (SMILES)": "Nc1nc2c(ncn2COCCO)c(=O)[nH]1", "organism": "Human alphaherpesvirus 1", "test": "cytopathic effect", "test system": "HEL", "measurement": "EC50", "result": "200 nM"}
{"Structure (SMILES)": "O=[N+]([O-])c1ccc(C2=[N+]([O-])c3ccccc3N3CCN=C23)cc1", "organism": "Bacteroides fragilis", "test": "microbial growth", "measurement": "MIC50", "result": "≤ 0.06 µg/mL"}
{"Structure (SMILES)": "O=c1[nH]c(=O)n([C@H]2C[C@H](O)[C@@H](CO)O2)cc1/C=C/Br", "organism": "Human alphaherpesvirus 1", "test": "cytopathic effect", "test system": "HEL", "measurement": "EC50", "result": "2000 nM"}
{"Structure (SMILES)": "CC(C)[C@H](N)C(=O)OCCCCCn1cnc2nc(NCc3ccc(Cl)c(Cl)c3)[nH]c(=O)c21", "organism": "Bacteroides fragilis", "test": "microbial growth, agar dilution", "setting": "48 h", "measurement": "MIC", "result": "> 32 µg/mL"}
{"Structure (SMILES)": "OC(Cn1cncn1)(Cn1cncn1)c1ccc(F)cc1F", "organism": "Aspergillus niger", "test": "microbial killing", "measurement": "MFC", "result": "40 µM"}
